Legend:
[1] = AUC (0 to infinity) in CD-1 mouse at 20 mg/kg, po administered through gavage by LC-MS/MS analysis; type: ADME, organism-based; set-up: time infinity, dose 20 mg/kg, route oral; conditions: plasma
Procedure, shortened: (§1)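 Male CD-1 mice, fasted overnight, food returned 2 h post-dose; single oral gavage at 20, 50 or 100 mg/kg. Terminal cardiac-puncture blood at 0.25, 0.5, 1, 2, 4, 6, 8, 24 h, 3 mice per time point; heparinized plasma extracted into acetonitrile/formic acid with IS, LC-MS/MS. Noncompartmental analysis: linear trapezoidal AUC extrapolated to infinity, CL/F, F relative to 2 mg/kg IV.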

[2] = Plasma clearance in CD-1 mouse at 2 mg/kg, iv administered as single bolus dose by LC-MS/MS analysis; type: ADME, organism-based; set-up: dose 2 mg/kg, route intravenous
Procedure, shortened: (§2)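 Single 2 mg/kg IV bolus via lateral tail vein to male CD-1 mice. Mice euthanized at 0.083–24 h, 3 per time point (27 animals); cardiac-puncture blood into heparin on ice, plasma spun at 4 °C and immediately extracted with acetonitrile/0.1% formic acid plus IS, LC-MS/MS. Noncompartmental CL = Dose/AUC0–inf, t1/2 = 0.693/k, Vss from AUMC/AUC, MRT = Vss/CL.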

[3] = Fraction unbound in CD-1 mouse plasma after 7 hrs by equilibrium dialysis method; type: ADME, cell-free
Procedure, shortened: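 Mouse plasma pre-treated 20 min with 100 µM DFP to block hydrolysis, spiked at 0.1, 0.5 or 2 µM, equilibrium dialysis against PBS for 7 h at 37 °C, 5% CO2, triplicate; matrix-matched samples extracted with acetonitrile/IS, LC-MS/MS; fu = buffer/plasma concentration.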

[4] = Volume of distribution at steady state in CD-1 mouse at 2 mg/kg, iv administered as single bolus dose by LC-MS/MS analysis; type: ADME, organism-based; set-up: dose 2 mg/kg, route intravenous; conditions: in vivo, read-out: Vdss; procedure, shortened: as §2
[5] = Drug metabolism in CD-1 mouse NADPH-fortified liver microsomes assessed as hydrolysis metabolite formation rate by LC-MS/MS analysis; type: ADME
Procedure, shortened: (§3)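 Mouse liver microsomes 0.25 mg/mL in 0.1 M phosphate pH 7.4, with or without 1 mM NADPH, substrate 0.0023–5 µM; sampling to 40 min into acetonitrile/IS, LC-MS/MS depletion. Hydrolysis Vmax/Km solved from no-NADPH incubations, then NADPH-dependent constants; metabolite formation rate simulated from fitted constants; duplicates.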

[6] = Half life in CD-1 mouse at 20 mg/kg, po administered through gavage by LC-MS/MS analysis; type: ADME, organism-based; set-up: dose 20 mg/kg, route oral; conditions: in vivo; procedure, shortened: as §1
[7] = Intrinsic clearance in CD-1 mouse liver microsomes at 0.1 uM by LC-MS/MS analysis in presence of NADPH; type: ADME; conditions: read-out: CLH
Procedure, shortened: (§4)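 Liver microsomes (0.25 mg/mL protein, 0.1 M phosphate pH 7.4) from mouse, rat, dog or human; substrate 0.1 or 1 µM with 1 mM NADPH (mouse also without). Samples at 0, 10, 20, 30, 40 min into acetonitrile with tolbutamide, centrifuged, LC-MS/MS; CLint = (0.693/t1/2)/microsomal protein concentration.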

[8] = Drug metabolism in CD-1 mouse liver microsomes assessed as hydrolysis metabolite formation rate by LC-MS/MS analysis; type: ADME; procedure, shortened: as §3
[9] = Half life in CD-1 mouse at 50 mg/kg, po administered through gavage by LC-MS/MS analysis; type: ADME, organism-based; set-up: dose 50 mg/kg, route oral; conditions: in vivo; procedure, shortened: as §1
[10] = Apparent oral clearance in CD-1 mouse at 50 mg/kg, po administered through gavage by LC-MS/MS analysis; type: ADME, organism-based; set-up: dose 50 mg/kg, route oral; conditions: in vivo; procedure, shortened: as §1
[11] = Intrinsic clearance in CD-1 mouse liver microsomes at 1 uM by LC-MS/MS analysis in presence of NADPH; type: ADME; conditions: read-out: CLH; procedure, shortened: as §4
Plasma [12] = assay: Metabolic stability in CD-1 mouse plasma assessed as hydrolysis product M1 [(1s,4s)-4-(2-amino-6-((4-(2-hydroxypropan-2-yl)piperidin-1-yl)methyl)-1H-benzo[d]imidazol-1-yl)-N-isopropylcyclohexanecarboxamide] formation at 5 uM after 20 mins by LC-MS/MS analysis; type: ADME, cell-free
[13] = Intrinsic clearance in Sprague-Dawley rat liver microsomes at 1 uM by LC-MS/MS analysis in presence of NADPH; type: ADME; conditions: read-out: CLH; procedure, shortened: as §4
[14] = Intrinsic clearance in Sprague-Dawley rat liver microsomes at 0.1 uM by LC-MS/MS analysis in presence of NADPH; type: ADME; conditions: read-out: CLH; procedure, shortened: as §4
[15] = Mean residence time in CD-1 mouse at 2 mg/kg, iv administered as single bolus dose by LC-MS/MS analysis; type: ADME, organism-based; set-up: dose 2 mg/kg, route intravenous; conditions: in vivo; procedure, shortened: as §2
Mus musculus = assay: Oral bioavailability in CD-1 mouse at 50 mg/kg administered through gavage by LC-MS/MS analysis relative to 2 mg/kg, iv dose; type: ADME, organism-based; conditions: in vivo; procedure, shortened: as §1
Plasma [16] = assay: Drug metabolism in CD-1 mouse plasma assessed as maximum intrinsic clearance for hydrolysis metabolite formation by LC-MS/MS analysis; type: ADME, cell-free
Procedure, shortened: (§5)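 Mouse plasma depletion kinetics at 37 °C, substrate range 0.0023–5 µM, up to 3 h; samples quenched into acetonitrile/tolbutamide, LC-MS/MS. CLint per concentration from t1/2; apparent Vmax and Km fitted by nonlinear regression to Michaelis-Menten, formation rate simulated from fit; mean of two replicates.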

[17] = AUC (0 to infinity) in CD-1 mouse at 50 mg/kg, po administered through gavage by LC-MS/MS analysis; type: ADME, organism-based; set-up: time infinity, dose 50 mg/kg, route oral; conditions: plasma; procedure, shortened: as §1
[18] = In vitro half life in CD-1 mouse plasma at 0.83 uM by LC-MS/MS analysis; type: ADME, cell-free
Procedure, shortened: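 Screening stability: compound at 0.83 µM in mouse plasma at 37 °C, up to 3 h; timed aliquots quenched into acetonitrile with tolbutamide IS, centrifuged, LC-MS/MS; half-life from depletion, CLint = (0.693/t1/2)/plasma concentration.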

[19] = Cmax in CD-1 mouse at 20 mg/kg, po administered through gavage by LC-MS/MS analysis; type: ADME, organism-based; set-up: dose 20 mg/kg, route oral; conditions: in vivo; procedure, shortened: as §1
[20] = Intrinsic clearance in human liver microsomes at 0.1 uM by LC-MS/MS analysis in presence of NADPH; type: ADME; conditions: read-out: CLH; procedure, shortened: as §4
[21] = Apparent oral clearance in CD-1 mouse at 100 mg/kg, po administered through gavage by LC-MS/MS analysis; type: ADME, organism-based; set-up: dose 100 mg/kg, route oral; conditions: in vivo; procedure, shortened: as §1
[22] = Tmax in CD-1 mouse at 20 mg/kg, po administered through gavage by LC-MS/MS analysis; type: ADME, organism-based; set-up: dose 20 mg/kg, route oral; conditions: in vivo; procedure, shortened: as §1
[23] = Tmax in CD-1 mouse at 50 mg/kg, po administered through gavage by LC-MS/MS analysis; type: ADME, organism-based; set-up: dose 50 mg/kg, route oral; conditions: in vivo; procedure, shortened: as §1
[24] = Intrinsic clearance in CD-1 mouse liver microsomes at 1 uM by LC-MS/MS analysis in absence of NADPH; type: ADME; conditions: read-out: CLH; procedure, shortened: as §4
[25] = Half life in CD-1 mouse at 100 mg/kg, po administered through gavage by LC-MS/MS analysis; type: ADME, organism-based; set-up: dose 100 mg/kg, route oral; conditions: in vivo; procedure, shortened: as §1
[26] = Tmax in CD-1 mouse at 100 mg/kg, po administered through gavage by LC-MS/MS analysis; type: ADME, organism-based; set-up: dose 100 mg/kg, route oral; conditions: in vivo; procedure, shortened: as §1
Plasma [27] = assay: Drug metabolism in CD-1 mouse plasma assessed as hydrolysis metabolite formation rate by LC-MS/MS analysis; type: ADME, cell-free; procedure, shortened: as §5
[28] = Half life in CD-1 mouse at 2 mg/kg, iv administered as single bolus dose by LC-MS/MS analysis; type: ADME, organism-based; set-up: dose 2 mg/kg, route intravenous; conditions: in vivo; procedure, shortened: as §2
[29] = Intrinsic clearance in Beagle dog liver microsomes at 1 uM by LC-MS/MS analysis in presence of NADPH; type: ADME, Canis lupus familiaris; conditions: read-out: CLH; procedure, shortened: as §4
[30] = Oral bioavailability in CD-1 mouse at 20 mg/kg administered through gavage by LC-MS/MS analysis relative to 2 mg/kg, iv dose; type: ADME, organism-based; conditions: in vivo; procedure, shortened: as §1
[31] = AUC (0 to infinity) in CD-1 mouse at 2 mg/kg, iv administered as single bolus dose by LC-MS/MS analysis; type: ADME, organism-based; set-up: time infinity, dose 2 mg/kg, route intravenous; conditions: plasma; procedure, shortened: as §2
[32] = Cmax in CD-1 mouse at 50 mg/kg, po administered through gavage by LC-MS/MS analysis; type: ADME, organism-based; set-up: dose 50 mg/kg, route oral; conditions: in vivo; procedure, shortened: as §1
[33] = Apparent oral clearance in CD-1 mouse at 20 mg/kg, po administered through gavage by LC-MS/MS analysis; type: ADME, organism-based; set-up: dose 20 mg/kg, route oral; conditions: in vivo; procedure, shortened: as §1
[34] = Oral bioavailability in CD-1 mouse at 100 mg/kg administered through gavage by LC-MS/MS analysis relative to 2 mg/kg, iv dose; type: ADME, organism-based; conditions: in vivo; procedure, shortened: as §1
[35] = AUC (0 to infinity) in CD-1 mouse at 100 mg/kg, po administered through gavage by LC-MS/MS analysis; type: ADME, organism-based; set-up: time infinity, dose 100 mg/kg, route oral; conditions: plasma; procedure, shortened: as §1
[36] = Intrinsic clearance in human liver microsomes at 1 uM by LC-MS/MS analysis in presence of NADPH; type: ADME; conditions: read-out: CLH; procedure, shortened: as §4
[37] = Intrinsic clearance in CD-1 mouse liver microsomes at 0.1 uM by LC-MS/MS analysis in absence of NADPH; type: ADME; conditions: read-out: CLH; procedure, shortened: as §4
[38] = Fraction unbound in CD-1 mouse liver microsomes after 7 hrs by equilibrium dialysis method; type: ADME
Procedure, shortened: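 Equilibrium dialysis of 0.25 mg/mL mouse liver microsomes in phosphate buffer against PBS, 7 h at 37 °C, 5% CO2, test compound 0.1, 0.5 or 2 µM, triplicate; LC-MS/MS; fraction unbound = buffer/microsome concentration.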

[39] = Cmax in CD-1 mouse at 100 mg/kg, po administered through gavage by LC-MS/MS analysis; type: ADME, organism-based; set-up: dose 100 mg/kg, route oral; conditions: in vivo; procedure, shortened: as §1

CC(C)NC(=O)[C@H]1CC[C@@H](n2/c(=N/C(=O)c3ccc(F)cc3)[nH]c3ccc(CN4CCC(C(C)(C)O)CC4)cc32)CC1
AUC(0-inf) [1]: 1.31 µM·h
clearance [2]: 92 mL/min/kg
fraction unbound at 7 h [3]: 0.02
Vd [4]: 2.62 L/kg
Vmax(app) [5]: 45.4 pmol/min/mg
Km ([5]; read-out: Km(app)): 0.263 µM
half-life [6]: 1.23 h
microsomal CLint at 0.1 µM [7]: 891 µL/min/mg
Vmax(app) [8]: 82 pmol/min/mg
Km ([8]; read-out: Km(app)): 0.0437 µM
half-life [9]: 2.3 h
CL/F [10]: 60.8 mL/min/kg
microsomal CLint at 1 µM [11]: 110 µL/min/mg
Drug metabolism (Plasma [12]): metabolite_detected
microsomal CLint at 1 µM [13]: 13 µL/min/mg
microsomal CLint at 0.1 µM [14]: 14 µL/min/mg
MRT [15]: 0.474 h
F (Mus musculus): 151%
CL (Plasma [16]): 71.4 uL/min.ml
AUC(0-inf) [17]: 23.7 µM·h
half-life at 0.83 µM [18]: 0.2 h
Cmax [19]: 0.782 µM
microsomal CLint at 0.1 µM [20]: 93 µL/min/mg
CL/F [21]: 77.2 mL/min/kg
Tmax [22]: 0.25 h
Tmax [23]: 1 h
microsomal CLint at 1 µM [24]: 50 µL/min/mg
half-life [25]: 2.17 h
Tmax [26]: 1 h
Vmax(app) (Plasma [27]): 19.7 pmol/min/mL
Km (Plasma [27]; read-out: Km(app)): 0.276 µM
half-life [28]: 1.05 h
microsomal CLint at 1 µM [29]: 33 µL/min/mg
bioavailability [30]: 21.1%
AUC(0-inf) [31]: 0.627 µM·h
Cmax [32]: 10.7 µM
CL/F [33]: 437 mL/min/kg
bioavailability [34]: 120%
AUC(0-inf) [35]: 37.4 µM·h
microsomal CLint at 1 µM [36]: 67 µL/min/mg
microsomal CLint at 0.1 µM [37]: 805 µL/min/mg
fraction unbound at 7 h [38]: 0.76
Cmax [39]: 15.2 µM
